Runt-CBFb FRET = blocks binding of human RUNX1 Runt domain to CBFb | Q01196+Q13951 | Cerulean-Runt/Venus-CBFb FRET ratio 530/480, 1 h | inhibition, % at 20 µM | actives 0.46% (n = 220,000);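 active means inhibition over about 50% at 20 µM in the single-dose screen, limit read from the data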;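 further: 0% = DMSO wells and 100% = excess unlabeled CBFb competitor control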
Target sequence (Q01196 whole entry, looked up, the tested form may be a part): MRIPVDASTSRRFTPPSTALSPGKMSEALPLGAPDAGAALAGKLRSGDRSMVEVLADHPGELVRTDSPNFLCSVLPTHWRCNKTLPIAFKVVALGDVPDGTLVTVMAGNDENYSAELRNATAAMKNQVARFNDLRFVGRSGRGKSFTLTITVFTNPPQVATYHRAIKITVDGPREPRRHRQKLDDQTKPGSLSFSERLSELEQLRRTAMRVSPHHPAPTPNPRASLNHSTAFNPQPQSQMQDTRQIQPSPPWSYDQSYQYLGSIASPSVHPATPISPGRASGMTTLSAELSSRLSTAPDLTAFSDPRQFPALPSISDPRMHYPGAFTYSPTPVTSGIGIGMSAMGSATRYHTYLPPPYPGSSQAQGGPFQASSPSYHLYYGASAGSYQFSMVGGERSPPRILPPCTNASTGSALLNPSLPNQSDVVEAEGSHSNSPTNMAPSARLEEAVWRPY
Target sequence (Q13951 whole entry, looked up, the tested form may be a part): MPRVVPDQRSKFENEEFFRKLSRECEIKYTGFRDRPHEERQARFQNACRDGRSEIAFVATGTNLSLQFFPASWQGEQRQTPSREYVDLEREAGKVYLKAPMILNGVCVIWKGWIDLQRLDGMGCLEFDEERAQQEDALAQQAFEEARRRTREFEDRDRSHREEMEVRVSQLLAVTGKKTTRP
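Assay system: Cerulean-Runt domain fusion protein, energy donor; Signal: fluorescence energy transfer, 422 nm excitation, 530/480 nm emission; Timing: 1 h compound exposure, room temperature; Control set: unlabeled CBFb; Medium: Tris buffer pH 7.5 with salts and BSA; Compound: single test concentration of 20 µM, 1% DMSO final; Probe or stimulus: Venus-CBFb 100 nM.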
PfM18AAP inh-1 = PfM18AAP enzyme inhibition; actives 1.2% (n = 290,000); AID 1822; inhibition, % at 7.35 µM; recombinant PfM18AAP, H-Glu-NHMec fluorogenic cleavage;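 active means inhibition above the campaign mean inhibition over all tested compounds plus 3 SD, cut at about 28% in these data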;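 further: 0% = plate median of test compound wells and 100% = 2 mM ZnCl2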
RBBP9 inh = blocks human serine hydrolase RBBP9. O75884. actives 0.2% (n = 220,000). recombinant RBBP9, FP-Rh probe fluorescence polarization. inhibition, % at 7.94 µM;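 active means inhibition above the campaign mean of all tested compounds plus 3 SD, cut at about 14% in these data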;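 further: plate controls were DMSO wells with RBBP9 for no effect and wells lacking RBBP9 protein for full effect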
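Test system: recombinant human RBBP9; Timing: 30 min then 45 min, 25 °C; Detection: fluorescence polarization; Control set: RBBP9 with DMSO as uninhibited control, no-protein wells as full inhibition; Compound dosing: one concentration, 7.94 µM nominal, 0.794% DMSO; Probe or stimulus: FP-Rh activity-based probe, 375 nM before mixing.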
RanGTP-Imp inh = inhibitors of RanGTP-importin-beta interaction, primary screen, biochemical, FRET, CFP-Ran, YFP-importin-beta, homogeneous; AID 2216; actives 1.1% (n = 300,000); inhibition, % (concentration not given with the values); cell-free CFP-Ran/YFP-importin-beta FRET ratio;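 active means more than half of the replicate wells show a fall in the fluorescence ratio signal beyond about 16%, limit read from the data, passing the limit was not always enough; inconclusive means exactly half of the replicate wells pass the set limit; inactive means fewer than half of replicates pass the limit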;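 further: 0% = DMSO wells and 100% = Ran loaded with GDP instead of GTP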
Runt-SMMHC FRET = Runt domain-CBFb-SMMHC interaction inhibition | Q01196+Q13951 | actives 0.74% (n = 220,000) | inhibition, % at 20 µM | Cerulean-Runt/Venus-CBFb-SMMHC FRET ratio 530/480, 1 h;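 active means mean inhibition across duplicate retests at 20 µM reaching about 50%, limit read from the data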;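 further: 0% = DMSO wells and 100% = wells with excess untagged CBFb-SMMHC; inhibitors lower the FRET ratio by blocking Runt binding to CBFb-SMMHC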
Hck-Nef inh = blocks Nef-activated human Hck kinase | P08631 | Recombinant Hck-YEEI plus Nef, Z-Lyte FRET kinase assay | inhibition, % at 20 µM | actives 0.68% (n = 220,000) | AID 463187;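 active means Hck-Nef kinase inhibition above about 50%, limit read from the data; inactive means inhibition below that limit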;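 further: 0% = DMSO with Hck plus Nef and 100% = Hck alone without Nef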
PfM18AAP inh-2 = PfM18AAP inhibition, confirmation; shares compounds with PfM18AAP inh-1; recombinant PfM18AAP, H-Glu-NHMec fluorogenic cleavage; inhibition, % at 7.35 µM; actives 28% (n = 2,400); AID 2170;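 active means mean inhibition over replicate wells above the hit cutoff set for the earlier primary screen, cut at about 29% in these data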;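 further: 0% = median of test compound wells and 100% = 2 mM ZnCl2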
CTSL1 counter = Cathepsin L (human) inhibition, confirmation; 2,400 tested, under 10 active; inhibition, % at 5.96 µM; shares compounds with PfM18AAP inh-1; purified cathepsin L1, Z-Leu-Arg-MCA fluorescence;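 active means average inhibition across replicates above the hit cutoff set in the earlier primary screen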;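 further: 0% = median of test compound wells and 100% = Z-Phe-Ala-diazomethylketone 1 µM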
* marks the source's active call; other numbers are inactive results; ? = inconclusive; . = no result given. Sampled rows, rich in hits. Any-hit rate of the full collection: about 2.9%.

SMILES	Runt-CBFb FRET	PfM18AAP inh-1	RBBP9 inh	RanGTP-Imp inh	Runt-SMMHC FRET	Hck-Nef inh	PfM18AAP inh-2	CTSL1 counter
CC(C)C1NC(C(=O)O)Cc2c1[nH]c1ccccc21 (stereo unspecified)	.	37.4*	.	7.6	.	.	29.2*	-1.3
CCOC(=O)Cc1csc(NC(=O)CSc2nnc(-c3ccc(C)cc3)o2)n1	-0.7	32.4*	-1.6	-0.1	1.8	20.2	-54.7	-3.3
O=C(c1ccccc1F)N1CCN(C(=O)C(c2ccccc2)c2ccccc2)CC1	.	-5.4	.	2.4	.	.	.	.
CC(C)OCCCNC(=O)COc1ccc2oc3c(c2c1)CCCC3	.	6.9	.	4.4	.	.	.	.
COc1cccc(NC(=O)Nn2cnnc2)c1	.	63.0*	.	2.1	.	.	49.3*	0.7
Cc1cc(=O)n2[nH]c(N)c(N=Nc3ccccc3)c2n1	-5.2	41.5*	-8.2	0.1	-5.5	3.0	32.2*	7.8
COc1ccc(OC)c(NC(=O)Cn2nc(C)c3ccccc3c2=O)c1	.	1.2	.	1.3	.	.	.	.
CCn1c(N)c(C(=O)NC)sc1=S	48.2	49.9*	-5.5	9.4	31.6	7.9	37.4*	-0.7
C/C(=N\Nc1nc(C(C)(C)C)cs1)c1ccccc1	.	8.0	.	6.9	.	.	.	.
CC(C(=O)OCC(=O)c1ccc([N+](=O)[O-])cc1)N1C(=O)C2C3CCC(C3)C2C1=O (stereo unspecified)	2.7	41.2*	-4.2	3.5	-3.2	-11.3	-11.3	-1.2
CC(C)(C)c1nnc(N/N=C/c2ccc(Br)cc2)n(N)c1=O	-1.0	42.7*	-8.5	-2.4	1.7	0.5	-38.0	1.6
CC1CCC2(CC1)NC(=S)N(c1ccccc1)N2 (stereo unspecified)	1.7	44.9*	0.9	0.1	4.0	-1.3	-24.4	1.7
N#CC(NC(=O)OCc1ccccc1)c1ccccc1 (stereo unspecified)	.	.	.	1.7	.	.	.	.
CCN(Cc1ccccc1)S(=O)(=O)c1cc2[nH]c(=O)c(=O)[nH]c2cc1C	.	3.3	.	3.2	.	.	.	.
Cc1onc(-c2c(F)cccc2Cl)c1C(=O)OCn1nnc2ccccc2c1=O	-3.8	-8.1	-9.9	.	2.0	1.1	.	.
CCCCCN(C(=O)CCC(=O)OCC(=O)N1CCC(C)CC1)c1c(N)n(CCCC)c(=O)[nH]c1=O	.	.	.	-3.5	.	.	.	.
O=C(NCc1n[nH]c(=S)n1-c1ccc(Br)cc1)c1cccs1	4.2	34.1*	-2.6	1.9	17.4	29.3	-11.6	-8.4
COc1cc(/C=N/NC(=O)CC#N)cc(Br)c1O	2.7	56.8*	0.2	1.6	2.2	19.4	-15.5	-0.4
C/C(=N/NS(=O)(=O)c1cccc([N+](=O)[O-])c1)c1ccncc1	.	44.3*	.	0.3	.	.	4.0	-4.0
CCCCn1c(-c2ccco2)n[nH]c1=S	11.3	18.6	-3.1	-0.2	30.9	1.1	.	.
O=C(CSc1ccc(-c2ccc(Br)cc2)nn1)NC1CCCC1	.	-3.2	.	5.3	.	.	.	.
CCOc1ccc(NC(=O)c2sc3nc(N4CCOCC4)c4c(c3c2N)CC(C)(C)OC4)cc1	.	42.4*	.	3.8	.	.	-0.1	-1.3
Cc1cc(NC(=O)CSCC(=O)N(c2ccc(F)cc2)C(C(=O)NC2CCCCC2)c2ccc(O)c(O)c2)no1 (stereo unspecified)	4.6	68.0*	-5.4	3.5	4.5	4.5	52.1*	1.0
COc1ccc(-n2c(O)c(C=NC3CC3)c(=O)[nH]c2=O)cc1	-2.0	3.4	-6.6	-0.7	-2.5	0.2	.	.
S=C(NNC(=S)Nc1ccccc1)Nc1ccccc1	.	50.1*	.	-0.1	.	.	0.8	-1.1

Assay outcomes deposited in PubChem BioAssay by several laboratories.
